Values joined by “and” are separate entries in the source; they are usually repeats but may differ in a detail not shown here. Equal values may be shown once.
Columns and labels:
Mus musculus [1] = assay: Antitumor activity expressed as %T/C was tested against fibrosarcoma at the dosage of 25 mg/Kg (sc); type: functional
Method in brief: (§1)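 Fibrosarcoma: 4 × 10⁶ cells were given sc to C₃H/He mice, 25–30 g. A single ip or sc dose in 0.89% saline followed on day three, with saline-injected controls. Mean life span of nonsurvivors excludes mice surviving 6 months or more, which were counted as tumour-free. T/C% is treated mean survival, excluding tumour-free survivors, divided by untreated mean life span ×100.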

Mus musculus [2] = assay: Antitumor activity expressed as mean life span of nonsurvivors in days (T/C) was tested against fibrosarcoma at the dosage of 25 mg/kg (sc); 39/29; type: functional, organism-based; set-up: dose 25 mg/kg; method in brief: as §1
Mus musculus [3] = assay: Antitumor activity expressed as mean life span of nonsurvivors in days (T/C) was tested against fibrosarcoma at the dosage of 50 mg/kg (ip); 37/28; type: functional, organism-based; set-up: dose 50 mg/kg; method in brief: as §1
Mus musculus [4] = assay: Antitumor activity expressed as %T/C was tested against fibrosarcoma at the dosage of 5 mg/Kg (sc); type: functional; method in brief: as §1
Mus musculus [5] = assay: Antitumor activity against fibrosarcoma infected mice at the dosage of 50 mg/kg (ip) and expressed as no. of mice injected; T/C= 10/6; type: functional, organism-based; set-up: dose 50 mg/kg
Mus musculus [6] = assay: Antitumor activity against fibrosarcoma infected mice at the dosage of 10 mg/kg (ip) and expressed as no. of mice injected; T/C= 8/8; type: functional, organism-based; set-up: dose 10 mg/kg
Mus musculus [7] = assay: Antitumor activity expressed as %T/C was tested against fibrosarcoma at the dosage of 10 mg/Kg (sc); type: functional; method in brief: as §1
Mus musculus [8] = assay: Antitumor activity expressed as mean life span of nonsurvivors in days (T/C) was tested against fibrosarcoma at the dosage of 5 mg/kg (sc); 30/27; type: functional, organism-based; set-up: dose 5 mg/kg; method in brief: as §1
Mus musculus [9] = assay: Antitumor activity expressed as average body weight change was tested against fibrosarcoma at the dosage of 50 mg/kg (ip); type: functional, organism-based; set-up: dose 50 mg/kg
Method in brief: (§2)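 Fibrosarcoma-bearing C₃H/He mice (4 × 10⁶ cells sc) received a single ip or sc dose in 0.89% saline on day three after transplant; controls received saline. The day of injection was taken as day zero. Mice were weighed on alternate days up to 4 weeks. Values are average % weight change from the day of treatment to day 21.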

Mus musculus [10] = assay: Antitumor activity against fibrosarcoma infected mice at the dosage of 25 mg/kg (sc) and expressed as no. of mice injected; T/C= 8/6; type: functional, organism-based; set-up: dose 25 mg/kg
Mus musculus [11] = assay: Antitumor activity against Dalton's lymphoma infected mice at the dosage of 10 mg/kg (ip) and expressed as no. of mice injected; T/C= 5/5; type: functional
Mus musculus [12] = assay: Antitumor activity expressed as %T/C was tested against fibrosarcoma at the dosage of 25 mg/Kg (ip); type: functional; method in brief: as §1
Mus musculus [13] = assay: Antitumor activity against fibrosarcoma infected mice at the dosage of 25 mg/kg (ip) and expressed as no. of mice injected; T/C= 7/7; type: functional, organism-based; set-up: dose 25 mg/kg
Mus musculus [14] = assay: Antitumor activity against Dalton's lymphoma infected mice at the dosage of 25 mg/kg (ip) and expressed as no. of mice injected; T/C= 5/5; type: functional
Mus musculus [15] = assay: Antitumor activity expressed as %T/C was tested against Dalton's lymphoma at the dosage of 10 mg/Kg (ip); type: functional
Method in brief: (§3)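 Dalton's lymphoma: 2 × 10⁷ ascites cells were given ip to DbA mice, 18–20 g. A single ip dose in 0.89% saline followed on day two, with saline-injected controls. Mean life span was calculated excluding mice that survived 6 months or more. T/C% is the mean survival of treated mice, excluding tumour-free survivors, divided by the mean life span of untreated mice ×100.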

Mus musculus [16] = assay: Antitumor activity expressed as mean life span of nonsurvivors in days (T/C) was tested against fibrosarcoma at the dosage of 25 mg/kg (ip); 33/25; type: functional, organism-based; set-up: dose 25 mg/kg; method in brief: as §1
Mus musculus [17] = assay: Antitumor activity expressed as mean life span of nonsurvivors in days (T/C) was tested against Dalton's lymphoma at the dosage of 10 mg/kg (ip); 30/23; type: functional, organism-based; set-up: dose 10 mg/kg; method in brief: as §3
Mus musculus [18] = assay: Antitumor activity expressed as mean life span of nonsurvivors in days (T/C) was tested against fibrosarcoma at the dosage of 5 mg/kg (ip); 34/26; type: functional, organism-based; set-up: dose 5 mg/kg; method in brief: as §1
Mus musculus [19] = assay: Antitumor activity expressed as mean life span of nonsurvivors in days (T/C) was tested against Dalton's lymphoma at the dosage of 2 mg/kg (ip); 24/23; type: functional, organism-based; set-up: dose 2 mg/kg; method in brief: as §3
Mus musculus [20] = assay: Antitumor activity expressed as average body weight change was tested against fibrosarcoma at the dosage of 5 mg/kg (sc); type: functional; method in brief: as §2
Mus musculus [21] = assay: Antitumor activity against Dalton's lymphoma infected mice at the dosage of 2 mg/kg (ip) and expressed as no. of mice injected; T/C= 5/5; type: functional
Mus musculus [22] = assay: Antitumor activity expressed as %T/C was tested against fibrosarcoma at the dosage of 5 mg/Kg (ip); type: functional; method in brief: as §1
Mus musculus [23] = assay: Antitumor activity expressed as the no. of mice surviving >6 months was tested against fibrosarcoma at the dosage of 5 mg/kg (ip); type: functional
Method in brief: (§4)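 Fibrosarcoma was established by sc inoculation of 4 × 10⁶ cells in mice. On day 3 they received a single ip or sc injection of compound freshly suspended in 0.89% saline, with 5–10 mice per group. The count is of mice surviving 6 months or more after treatment, scored as tumor-free, with the percentage of the group also given.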

Mus musculus [24] = assay: Antitumor activity expressed as mean life span of nonsurvivors in days (T/C) was tested against Dalton's lymphoma at the dosage of 25 mg/kg (ip); 38/23; type: functional, organism-based; set-up: dose 25 mg/kg; method in brief: as §3
Mus musculus [25] = assay: Antitumor activity against fibrosarcoma infected mice at the dosage of 5 mg/kg (sc) and expressed as no. of mice injected; T/C= 6/6; type: functional, organism-based; set-up: dose 5 mg/kg
Mus musculus [26] = assay: Antitumor activity expressed as mean life span of nonsurvivors in days (T/C) was tested against fibrosarcoma at the dosage of 10 mg/kg (ip); 35/27; type: functional, organism-based; set-up: dose 10 mg/kg; method in brief: as §1
Mus musculus [27] = assay: Antitumor activity expressed as mean life span of nonsurvivors in days (T/C) was tested against fibrosarcoma at the dosage of 10 mg/kg (sc); 41/28; type: functional, organism-based; set-up: dose 10 mg/kg; method in brief: as §1
Mus musculus [28] = assay: Antitumor activity expressed as %T/C was tested against Dalton's lymphoma at the dosage of 2 mg/Kg (ip); type: functional; method in brief: as §3
Mus musculus [29] = assay: Antitumor activity expressed as the no. of mice surviving >6 months was tested against fibrosarcoma at the dosage of 50 mg/kg (ip); type: functional; method in brief: as §4
Mus musculus [30] = assay: Antitumor activity against fibrosarcoma infected mice at the dosage of 10 mg/kg (sc) and expressed as no. of mice injected; T/C= 8/7; type: functional
Mus musculus [31] = assay: Antitumor activity expressed as average body weight change was tested against fibrosarcoma at the dosage of 10 mg/kg (sc); type: functional; method in brief: as §2
Mus musculus [32] = assay: Antitumor activity expressed as the no. of mice surviving >6 months was tested against fibrosarcoma at the dosage of 25 mg/kg (ip); type: functional; method in brief: as §4
Mus musculus [33] = assay: Antitumor activity expressed as average body weight change was tested against fibrosarcoma at the dosage of 10 mg/kg (ip); type: functional, organism-based; set-up: dose 10 mg/kg; method in brief: as §2
Mus musculus [34] = assay: Antitumor activity against fibrosarcoma infected mice at the dosage of 5 mg/kg (ip) and expressed as no. of mice injected; T/C= 8/8; type: functional, organism-based; set-up: dose 5 mg/kg
Mus musculus [35] = assay: Antitumor activity expressed as %T/C was tested against Dalton's lymphoma at the dosage of 25 mg/Kg (ip); type: functional; method in brief: as §3
Mus musculus [36] = assay: Antitumor activity expressed as average body weight change was tested against fibrosarcoma at the dosage of 25 mg/kg (sc); type: functional; method in brief: as §2
Mus musculus [37] = assay: Antitumor activity expressed as %T/C was tested against fibrosarcoma at the dosage of 50 mg/Kg (ip); type: functional; method in brief: as §1
Mus musculus [38] = assay: Antitumor activity expressed as average body weight change was tested against fibrosarcoma at the dosage of 25 mg/kg (ip); type: functional, organism-based; set-up: dose 25 mg/kg; method in brief: as §2
Mus musculus [39] = assay: Antitumor activity expressed as %T/C was tested against fibrosarcoma at the dosage of 10 mg/Kg (ip); type: functional; method in brief: as §1
Mus musculus [40] = assay: Antitumor activity expressed as average body weight change was tested against fibrosarcoma at the dosage of 5 mg/kg (ip); type: functional, organism-based; set-up: dose 5 mg/kg; method in brief: as §2

In the case of Copper(II) Complex, the T/C (Mus musculus [1]) is reported as 135%, the T/C (Mus musculus [2]) is reported as 39 days and the T/C (Mus musculus [3]) is reported as 37 days. For the same substance, the T/C (Mus musculus [4]) was 111%, the T/C (Mus musculus [5]) was 10 and the T/C (Mus musculus [6]) was 8. It also gave a T/C (Mus musculus [7]) of 146%, a T/C (Mus musculus [8]) of 30 days and an Average body weight change (Mus musculus [9]) of 8.51%. The T/C (Mus musculus [10]) was 8, the T/C (Mus musculus [11]) was 5 and the T/C (Mus musculus [12]) was 132%. The T/C (Mus musculus [13]) was 7, the T/C (Mus musculus [14]) was 5 and the T/C (Mus musculus [15]) was 130%. The T/C (Mus musculus [16]) was 33 days, the T/C (Mus musculus [17]) was 30 days and the T/C (Mus musculus [18]) was 34 days. It also gave a T/C (Mus musculus [19]) of 24 days, an Average body weight change (Mus musculus [20]) of 19.4% and a T/C (Mus musculus [21]) of 5. The T/C (Mus musculus [22]) was 131%, the No. of mice surviving >6 months (Mus musculus [23]) was 2 and the T/C (Mus musculus [24]) was 38 days. The T/C (Mus musculus [25]) was 6, the T/C (Mus musculus [26]) was 35 days and the T/C (Mus musculus [27]) was 41 days. It also gave a T/C (Mus musculus [28]) of 104%, a No. of mice surviving >6 months (Mus musculus [29]) of 4 and a T/C (Mus musculus [30]) of 8. The Average body weight change (Mus musculus [31]) was 5.86%, the No. of mice surviving >6 months (Mus musculus [32]) was 3 and 6 and the Average body weight change (Mus musculus [33]) was 18.3%. For the same substance, the T/C (Mus musculus [34]) was 8, the T/C (Mus musculus [35]) was 165% and the Average body weight change (Mus musculus [36]) was 5.51%. The T/C (Mus musculus [37]) was 132%, the Average body weight change (Mus musculus [38]) was 12% and the T/C (Mus musculus [39]) was 130%. For the same substance, the Average body weight change (Mus musculus [40]) was 15.5%.
